Shown are actives, neighbours in structure and some others; about 0.77% of the full set was active somewhere.
hIAP inh: human IAP inhibition. P09923. 330,000 tested, 0.12% active. purified IAP, CDP-Star luminescence, 30 min. inhibition, % at 10 µM;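 active = inhibition reaching a set limit with compound at 10 µM in the primary screen, cut at about 35% in these data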;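 note: plate controls were DMSO wells with enzyme for no effect and no-enzyme buffer wells for full effect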
Target sequence (P09923 whole entry, looked up): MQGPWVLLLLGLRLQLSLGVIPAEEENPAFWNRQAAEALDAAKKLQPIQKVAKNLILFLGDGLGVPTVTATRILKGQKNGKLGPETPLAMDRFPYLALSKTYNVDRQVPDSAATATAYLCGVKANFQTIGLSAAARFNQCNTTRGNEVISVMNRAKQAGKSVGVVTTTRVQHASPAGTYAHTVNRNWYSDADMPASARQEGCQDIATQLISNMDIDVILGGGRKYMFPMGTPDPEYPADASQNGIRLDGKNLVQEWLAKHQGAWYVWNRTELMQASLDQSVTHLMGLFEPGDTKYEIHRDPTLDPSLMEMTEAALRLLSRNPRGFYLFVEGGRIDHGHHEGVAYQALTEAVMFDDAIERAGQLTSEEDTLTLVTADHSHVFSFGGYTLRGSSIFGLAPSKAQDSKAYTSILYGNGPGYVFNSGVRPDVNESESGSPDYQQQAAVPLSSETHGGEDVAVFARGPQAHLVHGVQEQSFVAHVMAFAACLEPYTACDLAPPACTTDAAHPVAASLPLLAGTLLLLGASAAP
bIAP inhibitor: blocks bovine intestinal alkaline phosphatase activity; purified bovine IAP, CDP-star luminescence, 30 min; inhibition, % at 20 µM; 190,000 tested, under 10 active;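 active = over 50% inhibition of intestinal alkaline phosphatase at 20 µM in the single-dose screen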
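Assay system: bovine IAP enzyme; medium: DEA buffer 100 mM, pH 9.8, with MgCl2 1.0 mM, ZnCl2 0.02 mM; doses: 20 µM single dose; incubation: enzyme reaction for 30 min at room temperature; detection: CDP-star luminescence signal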
hIAP activ: increases human intestinal alkaline phosphatase activity. P09923. purified human IAP, CDP-Star luminescence, 30 min; stronger effect = higher value; 1 = vehicle-only enzyme, 0 = enzyme-free background. activation factor at 10 µM. 330,000 tested, 0.16% active. AID 2524;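 active = activation factor of the enzyme at least 2-fold when tested at 20 µM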
mIAP act: mouse IAP activation; muIAP, CDP-Star luminescence, 30 min; stronger effect = higher value; 1 = vehicle-only enzyme signal, 0 = enzyme-free wells; activation factor at 10 µM; 330,000 tested, 0.24% active;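 active = activation factor of at least 2 at 20 µM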
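Assay system: mouse IAP enzyme; Reagent: CDP-Star chemiluminescent phosphatase substrate; Compound: DMSO-dissolved test compounds; Incubation: 30 min, room temperature; Technique: luminescence from enzymatic CDP-Star hydrolysis; Controls: DMSO-only wells and no-enzyme negative control.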
mIAP inh: blocks mouse intestinal alkaline phosphatase | 330,000 tested, 0.2% active | inhibition, % at 10 µM | purified mouse IAP, CDP-Star luminescence, 30 min;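 active = inhibition of at least 40% at 10 µM in the primary screen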;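 note: plate controls were DMSO with enzyme for no effect and no enzyme wells for full effect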
bIAP act: increases bovine intestinal alkaline phosphatase activity; purified bovine IAP, CDP-star luminescence, 30 min; stronger effect = higher value; fold of DMSO-control signal, blank-subtracted; activation factor at 20 µM; 200,000 tested, 0.17% active;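 active = activation factor of 2 or more at 20 µM, a signal rise over negative controls twice the positive control's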
mIAP inh conf: mouse IAP inhibition confirmation. shares compounds with mIAP inh. AID 434971. 11,000 tested, 4.7% active. inhibition, % at 10 µM. purified mouse IAP, CDP-Star luminescence, 30 min;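 active = inhibition of at least 40% at 10 µM in either of the two replicates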;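 note: plate controls were DMSO wells with enzyme for no effect and buffer wells lacking enzyme for full effect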
Starred values were filed as active, the others as inactive.

What do the screens show for `O=C(N/N=C/c1ccc(OC(=O)c2ccccc2Cl)cc1)c1ccccn1`?
hIAP inh: -20; hIAP activ: 1.2; mIAP act: 1; mIAP inh: -2

What do the screens show for `CN(C)c1ccc(NC(=O)CSc2nnc(-c3ccco3)c(-c3ccco3)n2)cc1`?
hIAP inh: 14; hIAP activ: 0.86; mIAP act: 0.51; mIAP inh: 49*; mIAP inh conf: 60*

What do the screens show for `CN(CC(=O)Nc1ccccc1Sc1ccccc1)Cc1nc2ccccc2c(=O)[nH]1`?
hIAP inh: -74; bIAP inhibitor: -58; hIAP activ: 1.7; mIAP act: 1.1; mIAP inh: -7; bIAP act: 1.6

How did C[C@]12CCC[C@H](O1)c1c(cc3c(c1O)C(=O)c1c(O)cc(O)cc1C3=O)O2 do in these assays?
hIAP inh: 3; hIAP activ: 0.97; mIAP act: 0.73; mIAP inh: 27

What do the screens show for `O=C1CNC(=S)N1CCc1ccc(O)c(O)c1`?
hIAP inh: 14; hIAP activ: 0.86; mIAP act: 0.23; mIAP inh: 77*; mIAP inh conf: 81*

What do the screens show for `O=C(Nc1ccc(F)cc1)Nc1cc(OCC(F)(F)F)cc(OCC(F)(F)F)c1`?
hIAP inh: -34; bIAP inhibitor: 29; hIAP activ: 1.3; mIAP act: 4.6*; mIAP inh: -356; bIAP act: 0.7; mIAP inh conf: -111

Results for CNC[C@H]1Oc2ccc(NC(=O)Nc3ccc(OC)cc3)cc2C(=O)N([C@@H](C)CO)C[C@H]1C ?
hIAP inh: -4; hIAP activ: 1; mIAP act: 3*; mIAP inh: -199; mIAP inh conf: -123

Results for Cc1cccc(CCN2CCN=C2N(C)C)c1 ?
hIAP inh: -3; hIAP activ: 1; mIAP act: 0.98; mIAP inh: 2

Results for CCOc1ccccc1NC(=O)CSc1nc(=O)n(CCCN2CCOCC2)c2c1CCCC2 ?
hIAP inh: 13; hIAP activ: 0.87; mIAP act: 0.98; mIAP inh: 2

How did OC[C@@H]1[C@@H](c2ccccc2)C(c2ccccc2)=NN1c1ccccc1 do in these assays?
mIAP act: 2.3*; mIAP inh: -127; mIAP inh conf: -115

How did CCn1cc(CN2CCN(CCC(C)C)C(CCO)C2)c2ccccc21 (centres undefined) do in these assays?
hIAP inh: -16; hIAP activ: 1.2; mIAP act: 0.92; mIAP inh: 8

What do the screens show for `C[C@@H]1CN([C@@H](C)CO)C(=O)c2cccc(NC(=O)Nc3ccc(F)cc3)c2O[C@@H]1CN(C)Cc1ccc(Oc2ccccc2)cc1`?
hIAP inh: 15; hIAP activ: 0.85; mIAP act: 4.3*; mIAP inh: -333; mIAP inh conf: -117

Results for Cc1ncoc1C(=O)Nc1ccc2c(c1)OCCO2 ?
hIAP inh: 16; bIAP inhibitor: 5; hIAP activ: 0.84; mIAP act: 0.92; mIAP inh: 8; bIAP act: 0.9

Results for CCc1ccc(CN2CCC(C(=O)Nc3cccc(-c4nnc(C)s4)c3)CC2)o1 ?
hIAP inh: -21; hIAP activ: 1.2; mIAP act: 0.97; mIAP inh: 2

Results for CCC(C)Sc1nnc(NC(=O)C2CCN(C(=O)c3ccco3)CC2)s1 (centres undefined) ?
hIAP inh: 0; hIAP activ: 1; mIAP act: 1.1; mIAP inh: -7

What do the screens show for `C=C(C)CNC(=S)N/N=C/c1ccco1`?
hIAP inh: -12; hIAP activ: 1.1; mIAP act: 0.94; mIAP inh: 6

How did N=C1SCC(=O)N1c1ccc(Cl)cc1 do in these assays?
hIAP inh: 10; hIAP activ: 0.9; mIAP act: 1; mIAP inh: -2

Results for CCOc1ccccc1N1CCN(S(=O)(=O)c2ccc3c4c(cccc24)C(=O)N3)CC1 ?
hIAP inh: -10; bIAP inhibitor: 6; hIAP activ: 1.1; mIAP act: 0.41; mIAP inh: 59*; bIAP act: 0.9; mIAP inh conf: 56*

Results for O=C(NN1C(=O)/C(=C/C=C/c2ccco2)SC1=S)c1ccncc1 ?
hIAP inh: 6; hIAP activ: 0.94; mIAP act: 0.23; mIAP inh: 77*; mIAP inh conf: 77*

What do the screens show for `O=C(Nc1ccc(-n2ccc(C(F)(F)F)n2)cc1)Nc1cccc(Cl)c1`?
hIAP inh: -2; hIAP activ: 1; mIAP act: 2.8*; mIAP inh: -178; mIAP inh conf: -92

How did O=C(CSc1ncn[nH]1)CSc1ncn[nH]1 do in these assays?
hIAP inh: -35; bIAP inhibitor: -33; hIAP activ: 1.4; mIAP act: 0.54; mIAP inh: 46*; bIAP act: 1.3; mIAP inh conf: 48*

What do the screens show for `COc1cccc(NC(=O)C2CCN(Cc3cnn(-c4ccccc4)c3-n3cccc3)CC2)c1`?
hIAP inh: 0; bIAP inhibitor: -299; hIAP activ: 1; mIAP act: 2.8*; mIAP inh: -180; bIAP act: 4*; mIAP inh conf: -101

How did CCOC(=O)Cc1csc(SCC(=O)Nc2cc(C)ccc2OC)n1 do in these assays?
hIAP inh: -7; bIAP inhibitor: 30; hIAP activ: 1.1; mIAP act: 1; mIAP inh: -4; bIAP act: 0.7

How did N#C/C(=C\c1ccc(O)c(O)c1)C(=O)N1CCCC1 do in these assays?
hIAP inh: 20; bIAP inhibitor: 23; hIAP activ: 0.8; mIAP act: 0.81; mIAP inh: 19; bIAP act: 0.8

What do the screens show for `CC(=O)c1ccc(N(C(=O)c2ccco2)C(C(=O)NC2CCCC2)c2cccs2)cc1` (centres undefined)?
hIAP inh: 3; hIAP activ: 0.97; mIAP act: 0.94; mIAP inh: 6

Assay outcomes: PubChem BioAssay, Sanford-Burnham Center for Chemical Genomics
